Measured values from ChEMBL document CHEMBL1156827, “Benzimidazole derivatives as new serotonin 5-HT6 receptor antagonists. Molecular mechanisms of receptor inactivation” (J Med Chem, 2010).
Activity calls are given as the source filed them. The calls are words filed in the database; no cut-off is given here.

Columns and labels:
[1] = target: T1, 5-hydroxytryptamine receptor 6 (Homo sapiens, UniProt P50406); assay: Displacement of [3H]LSD from human 5HT6 receptor expressed in HEK293 cells by liquid scintillation counting; type: cell-based
Summary of the method: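 Buffer: 50 mM Tris-HCl, 10 mM MgCl2, 0.5 mM EDTA, pH 7.4. Nonspecific binding was defined with 500 μM serotonin. Samples were filtered onto 0.5% PEI-soaked filters, washed with ice-cold Tris, and counted by scintillation. Screening was at 10^-6 M; six-point curves were run if displacement exceeded 50%. Ki by Cheng-Prusoff, 2-4 experiments.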

[2] = target: 5-hydroxytryptamine receptor 7 (Homo sapiens, UniProt P34969); assay: Displacement of [3H]LSD from human 5HT7 receptor expressed in HEK293 cells by liquid scintillation counting; type: cell-based
Summary of the method: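 Purchased HEK-293 membranes expressing h5-HT7R were incubated with 3 nM [³H]LSD for 120 min at 27 °C. Buffer: 50 mM Tris-HCl, 10 mM MgSO4, 0.5 mM EDTA, pH 7.4. Nonspecific binding was defined with 25 μM clozapine. Samples were filtered onto 0.3% PEI-soaked filters, washed with ice-cold Tris, and counted by scintillation. Ki was derived from IC50 by Cheng-Prusoff.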

[3] = target: T1, 5-hydroxytryptamine receptor 6; assay: Antagonist activity at human 5HT6 receptor expressed in COS7 cells assessed as inhibition of serotonin-induced cAMP accumulation by HTRF assay; type: functional, cell-based, COS-7
Summary of the method: (§1)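 COS-7 cells were transfected with wild-type or mutant receptor cDNA and seeded at 100000 cells/well. At 24 h post-transfection, cells were stimulated for 10 min at 37 °C with eight concentrations of test ligand plus 100 μM 5-HT. cAMP was read by HTRF. Three independent experiments in triplicate, mean ± SEM.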

[4] = target: T1, 5-hydroxytryptamine receptor 6; assay: Agonist activity at human 5HT6 receptor expressed in COS7 cells assessed as stimulation of cAMP accumulation by HTRF assay; type: functional, cell-based; conditions: COS-7
Summary of the method: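 COS-7 cells transfected with human 5-HT6R cDNA, seeded 100000 cells/well, stimulated 24 h post-transfection for 10 min at 37 °C with each tested compound without 5-HT (agonist mode). cAMP quantified by HTRF; activity expressed as percentage of maximal effect obtained with serotonin alone. Three independent experiments in triplicate.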

[5] = target: 5-hydroxytryptamine receptor 6 (Mus musculus, UniProt Q9R1C8); assay: Antagonist activity at mouse wild type 5HT6 receptor expressed in COS7 cells assessed as inhibition of serotonin-induced cAMP accumulation by HTRF assay; type: functional, cell-based, COS-7; summary of the method: as §1
[6] = target: 5-hydroxytryptamine receptor 6 (Mus musculus, UniProt Q9R1C8, C110A); assay: Antagonist activity at mouse 5HT6 receptor C3.36A mutant expressed in COS7 cells assessed as inhibition of serotonin-induced cAMP accumulation by HTRF assay; type: functional, cell-based, COS-7; summary of the method: as §1
[7] = target: 5-hydroxytryptamine receptor 6 (Mus musculus, UniProt Q9R1C8, W283A); assay: Antagonist activity at mouse 5HT6 receptor W6.48A mutant expressed in COS7 cells assessed as inhibition of serotonin-induced cAMP accumulation by HTRF assay; type: functional, cell-based, COS-7
Summary of the method: as §1, with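 “HTRF. […]” for “HTRF.”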

[8] = target: 5-hydroxytryptamine receptor 6 (Mus musculus, UniProt Q9R1C8, F287A); assay: Antagonist activity at mouse 5HT6 receptor F6.52A mutant expressed in COS7 cells assessed as inhibition of serotonin-induced cAMP accumulation by HTRF assay; type: functional, cell-based, COS-7
Summary of the method: as §1, with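 “HTRF. […]” for “HTRF.”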

[9] = Antagonist activity at mouse 5HT6 receptor N6.55A mutant expressed in COS7 cells assessed as inhibition of serotonin-induced cAMP accumulation by HTRF assay; type: functional, cell-based; conditions: cos-7
Summary of the method: as §1, with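 “HTRF. […]” for “HTRF.”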

T1 sequence (P50406 whole entry): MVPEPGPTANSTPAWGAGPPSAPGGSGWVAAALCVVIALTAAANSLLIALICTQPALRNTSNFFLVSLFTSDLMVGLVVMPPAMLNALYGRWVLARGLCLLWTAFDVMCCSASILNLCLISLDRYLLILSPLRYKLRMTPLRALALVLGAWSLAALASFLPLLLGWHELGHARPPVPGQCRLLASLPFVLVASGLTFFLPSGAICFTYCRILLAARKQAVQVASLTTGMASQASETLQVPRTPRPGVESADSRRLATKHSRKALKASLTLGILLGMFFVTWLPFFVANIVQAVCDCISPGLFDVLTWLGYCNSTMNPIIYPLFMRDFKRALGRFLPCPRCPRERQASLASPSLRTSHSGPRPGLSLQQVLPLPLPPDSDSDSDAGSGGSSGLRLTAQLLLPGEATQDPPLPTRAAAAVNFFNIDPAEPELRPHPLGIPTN
Chain of 5-hydroxytryptamine receptor 7 (P34969 whole entry): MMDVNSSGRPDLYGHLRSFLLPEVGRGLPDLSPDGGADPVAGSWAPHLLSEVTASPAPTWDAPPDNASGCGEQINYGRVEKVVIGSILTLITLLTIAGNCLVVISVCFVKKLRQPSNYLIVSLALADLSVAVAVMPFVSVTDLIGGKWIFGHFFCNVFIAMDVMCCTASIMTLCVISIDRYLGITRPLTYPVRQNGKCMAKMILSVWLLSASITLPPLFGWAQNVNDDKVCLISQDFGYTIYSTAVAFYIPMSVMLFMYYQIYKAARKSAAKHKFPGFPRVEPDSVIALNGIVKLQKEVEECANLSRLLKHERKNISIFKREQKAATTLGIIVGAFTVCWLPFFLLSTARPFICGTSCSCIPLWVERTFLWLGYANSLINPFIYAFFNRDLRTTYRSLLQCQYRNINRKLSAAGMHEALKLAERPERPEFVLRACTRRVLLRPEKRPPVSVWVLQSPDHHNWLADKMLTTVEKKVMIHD
Chain of 5-hydroxytryptamine receptor 6 (Mus musculus, UniProt Q9R1C8, C110A) (Q9R1C8 whole entry C110A): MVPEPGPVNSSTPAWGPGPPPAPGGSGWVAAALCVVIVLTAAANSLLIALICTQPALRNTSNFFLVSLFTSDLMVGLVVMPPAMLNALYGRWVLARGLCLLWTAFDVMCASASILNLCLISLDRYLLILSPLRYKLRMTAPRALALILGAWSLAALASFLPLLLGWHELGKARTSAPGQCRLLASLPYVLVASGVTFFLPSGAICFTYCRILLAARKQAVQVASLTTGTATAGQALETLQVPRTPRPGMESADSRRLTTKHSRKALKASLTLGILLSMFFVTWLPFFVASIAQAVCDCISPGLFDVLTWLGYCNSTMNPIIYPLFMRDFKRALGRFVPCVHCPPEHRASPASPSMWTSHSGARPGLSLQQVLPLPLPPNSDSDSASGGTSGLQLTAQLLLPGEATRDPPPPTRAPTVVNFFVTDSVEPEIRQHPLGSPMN
Chain of 5-hydroxytryptamine receptor 6 (Mus musculus, UniProt Q9R1C8, W283A) (Q9R1C8 whole entry W283A): as the sequence (Q9R1C8 whole entry C110A) above, with A110C, W283A counted along it
Chain of 5-hydroxytryptamine receptor 6 (Mus musculus, UniProt Q9R1C8, F287A) (Q9R1C8 whole entry F287A): as the sequence (Q9R1C8 whole entry C110A) above, with A110C, F287A counted along it
Chain of 5-hydroxytryptamine receptor 6 (Mus musculus, UniProt Q9R1C8) (Q9R1C8 whole entry): as the sequence (Q9R1C8 whole entry C110A) above, with A110C counted along it

SMILES | Ki [1] | Ki [2] | also measured
CN1CCN(c2cccc3[nH]c(Cc4ccccc4)nc23)CC1 | 66.8 nM | > 500 nM | Ki [3]: 16 nM; Activity [4]: inactive
c1ccc(Cc2nc3cc(N4CCNCC4)ccc3[nH]2)cc1 | > 1000 nM | > 500 nM | 
O=C(c1ccc2ccccc2c1)c1nc2cc(N3CCNCC3)ccc2[nH]1 | > 1000 nM | > 500 nM | 
O=C(c1ccccc1)c1nc2c(N3CCNCC3)cccc2[nH]1 | > 1000 nM | > 500 nM | 
CN1CCN(c2cccc3[nH]c(C(=O)c4cccc5ccccc45)nc23)CC1 |  | > 500 nM | 
CN1CCN(c2cccc3[nH]c(C(=O)c4ccccc4)nc23)CC1 | > 1000 nM | > 500 nM | 
CN1CCN(c2ccc3[nH]c(C(=O)c4ccccc4)nc3c2)CC1 | > 1000 nM | > 500 nM | 
CN1CCN(c2cccc3[nH]cnc23)CC1 | > 1000 nM |  | 
O=C(c1nc2c(N3CCNCC3)cccc2[nH]1)c1cccc2ccccc12 | 13 nM | > 500 nM | Ki [3]: 15 nM; Activity [4]: inactive
c1ccc(Cc2nc3c(N4CCNCC4)cccc3[nH]2)cc1 | 58 nM | > 500 nM | Ki [3]: 31 nM; Activity [4]: inactive
c1ccc2c(Cc3nc4ccc(N5CCNCC5)cc4[nH]3)cccc2c1 | > 1000 nM | > 500 nM | 
c1ccc2c(Cc3nc4c(N5CCNCC5)cccc4[nH]3)cccc2c1 | 16 nM | > 500 nM | Ki [3]: 16 nM; Activity [4]: inactive
CN1CCN(c2ccc3[nH]c(Cc4ccccc4)nc3c2)CC1 | > 1000 nM | > 500 nM | 
COc1ccc(NS(=O)(=O)c2ccc(I)cc2)cc1N1CCN(C)CC1 |  |  | Ki [5]: 0.75 nM; Ki [6]: 54 nM; Ki [7]: 0.32 nM; Ki [8]: 114 nM; Ki [9]: 27 nM

Second part, led by results:

Ki [1] | Ki [2] | SMILES | also measured
36.2 nM | > 500 nM | CN1CCN(c2cccc3[nH]c(Cc4cccc5ccccc45)nc23)CC1 | Ki [3]: 27 nM; Activity [4]: inactive
> 1000 nM | > 500 nM | CN1CCN(c2ccc3[nH]c(C(=O)c4cccc5ccccc45)nc3c2)CC1 | 
> 1000 nM | > 500 nM | CN1CCN(c2ccc3[nH]c(Cc4cccc5ccccc45)nc3c2)CC1 | 
> 1000 nM | > 500 nM | CN1CCN(c2ccc3[nH]c(Cc4ccc5ccccc5c4)nc3c2)CC1 | 
> 1000 nM | > 500 nM | CN1CCN(c2cccc3[nH]c(C(=O)c4ccc5ccccc5c4)nc23)CC1 | 
> 1000 nM | > 500 nM | c1ccc2cc(Cc3nc4ccc(N5CCNCC5)cc4[nH]3)ccc2c1 | 
> 1000 nM | > 500 nM | CN1CCN(c2ccc3[nH]c(C(=O)c4ccc5ccccc5c4)nc3c2)CC1 | 
